Laboratory results: ChEMBL document CHEMBL3877308, “Design, synthesis and in vitro biological evaluation of oligopeptides targeting E. coli type I signal peptidase (LepB)” (Bioorg Med Chem, 2017)
Values after ≈ are worked out from the molar mass of the structure shown.

Experiments:
[1] = biological target: Signal peptidase I (Escherichia coli K-12) (UniProt P00803); test: (§1) Inhibition of full length Escherichia coli His6-tagged LepB expressed in Escherichia coli C43(DE3) assessed as residual activity at 0.005 uM using dabcyl-VEVGGTATAGAFSRPGLE-(EDANS) as substrate preincubated for 10 mins followed by substrate addition measured for 2 hrs by FRET assay relative to control
In short: (§2)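 Enzyme came from the membrane fraction, extracted with 1% reduced Triton X-100 and purified by metal-chelation chromatography in 0.5% detergent. FRET pair was dabcyl acceptor and EDANS donor. EcLepB (final about 50 nM) was pre-incubated with compound 10 min at 22 °C. Reaction was then run with 8 µM substrate, following the linear fluorescence increase at 22 °C for 2 h.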

[2] = biological target: Signal peptidase I (Escherichia coli K-12) (UniProt P00803); test: as §1, with “0.02” for “0.005”; in short: as §2
[3] = Hemolytic activity against human RBC at 100 uM after 45 mins by spectrophotometric method relative to control; assay type: ADME, cell-based, Erythrocyte; conditions: red blood cells (RBC), read-out: Activity
In short: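 Hemolysis was tested using red blood cells from heparinized human blood.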

Pseudomonas aeruginosa [4] = test: Antibacterial activity against wild type Pseudomonas aeruginosa PAO750 harboring efflux defective mutant after 16 to 20 hrs by broth microdilution assay; assay type: functional
In short: (§3)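 Broth microdilution MIC in cation-adjusted Mueller-Hinton II medium, following EUCAST and CLSI guidelines; tested on a panel of Gram-negative strains plus S. aureus ATCC 29213 (wild-type).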

[5] = biological target: Signal peptidase I (Escherichia coli K-12) (UniProt P00803); test: as §1, with “0.0005” for “0.005”; in short: as §2
Escherichia coli [6] = test: Antibacterial activity against Escherichia coli D22 harboring lpxC mutant after 16 to 20 hrs by broth microdilution assay; assay type: functional; in short: as §3
Staphylococcus aureus = test: Antibacterial activity against wild type Staphylococcus aureus ATCC 29213 after 16 to 20 hrs by broth microdilution assay; assay type: functional
In short: (§4)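 MIC by broth microdilution in cation-adjusted Mueller-Hinton II medium, following EUCAST and CLSI guidelines; panel of Gram-negative strains plus S. aureus ATCC 29213.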

Escherichia coli [7] = test: Antibacterial activity against wild type Escherichia coli ATCC 25922 after 16 to 20 hrs by broth microdilution assay; assay type: functional; in short: as §4
[8] = biological target: Signal peptidase I (Escherichia coli K-12) (UniProt P00803); test: as §1, with “0.039” for “0.005”; in short: as §2
[9] = biological target: Signal peptidase I (Escherichia coli K-12) (UniProt P00803); test: as §1, with “0.078” for “0.005”; in short: as §2
Acinetobacter baumannii = test: Antibacterial activity against wild type Acinetobacter baumannii ATCC 19606 after 16 to 20 hrs by broth microdilution assay; assay type: functional; in short: as §4
[10] = biological target: Signal peptidase I (Escherichia coli K-12) (UniProt P00803); test: Inhibition of full length Escherichia coli His6-tagged LepB expressed in Escherichia coli C43(DE3) at 100 uM using dabcyl-VEVGGTATAGAFSRPGLE-(EDANS) as substrate preincubated for 10 mins followed by substrate addition measured for 2 hrs by FRET assay relative to control; in short: as §2
[11] = biological target: Signal peptidase I (Escherichia coli K-12) (UniProt P00803); test: as §1, with “0.625” for “0.005”; in short: as §2
Pseudomonas aeruginosa [12] = test: Antibacterial activity against wild type Pseudomonas aeruginosa PAO1 after 16 to 20 hrs by broth microdilution assay; assay type: functional; in short: as §4
Signal peptidase I = Signal peptidase I (Escherichia coli K-12, UniProt P00803); test: Inhibition of full length Escherichia coli His6-tagged LepB expressed in Escherichia coli C43(DE3) using dabcyl-VEVGGTATAGAFSRPGLE-(EDANS) as substrate preincubated for 10 mins followed by substrate addition measured for 2 hrs by FRET assay
In short: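 Enzyme extracted from the membrane fraction with 1% reduced Triton X-100 and purified by metal-chelation chromatography in 0.5% detergent. Enzyme (final ~50 nM) was pre-incubated with compound for 10 min at 22 °C. The linear rise in EDANS donor fluorescence (dabcyl acceptor) was then followed at 22 °C for 2 h. IC50 came from non-linear regression of sigmoidal rate-versus-concentration curves.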

[13] = biological target: Signal peptidase I (Escherichia coli K-12) (UniProt P00803); test: as §1, with “1.25” for “0.005”; in short: as §2
Escherichia coli [14] = test: Antibacterial activity against Escherichia coli CH3130 harboring tolC deletion mutant after 16 to 20 hrs by broth microdilution assay; assay type: functional; in short: as §3
[15] = Cytotoxicity against human HepG2 cells assessed as reduction in cell viability after 72 hrs by fluorescein diacetate dye based fluorometric microculture assay; assay type: toxicity
In short: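 FMCA on HepG2 cells read at 72 h. Survival index (%) is fluorescence in test wells as percent of control cultures, with blank values subtracted. IC50 was obtained by non-linear regression of log concentration-effect curves.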

[16] = biological target: Signal peptidase I (Escherichia coli K-12) (UniProt P00803); test: as §1, with “0.002” for “0.005”; in short: as §2
[17] = biological target: Signal peptidase I (Escherichia coli K-12) (UniProt P00803); test: Inhibition of full length Escherichia coli His6-tagged LepB expressed in Escherichia coli C43(DE3) assessed as residual activity at 2.5 uM using dabcyl-VEVGGTATAGAFSRPGLE-(EDANS) as substrate preincubated for 10 mins followed by substrate addition measured for 2 hrs by FRET assay relative to control; in short: as §2
[18] = biological target: Signal peptidase I (Escherichia coli K-12) (UniProt P00803); test: as §1, with “0.001” for “0.005”; in short: as §2
[19] = biological target: Signal peptidase I (Escherichia coli K-12) (UniProt P00803); test: as §1, with “0.156” for “0.005”; in short: as §2
Klebsiella pneumoniae = test: Antibacterial activity against wild type Klebsiella pneumoniae […] after 16 to 20 hrs by broth microdilution assay; assay type: functional; in short: as §4
[20] = biological target: Signal peptidase I (Escherichia coli K-12) (UniProt P00803); test: as §1, with “0.313” for “0.005”; in short: as §2
[21] = biological target: Signal peptidase I (Escherichia coli K-12) (UniProt P00803); test: (§5) Inhibition of full length Escherichia coli His6-tagged LepB expressed in Escherichia coli C43(DE3) assessed as residual activity at 10 uM using dabcyl-VEVGGTATAGAFSRPGLE-(EDANS) as substrate preincubated for 10 mins followed by substrate addition measured for 2 hrs by FRET assay relative to control; in short: as §2
[22] = biological target: Signal peptidase I (Escherichia coli K-12) (UniProt P00803); test: as §5, with “at 0.01” for “at 10”; in short: as §2
[23] = biological target: Signal peptidase I (Escherichia coli K-12) (UniProt P00803); test: Inhibition of full length Escherichia coli His6-tagged LepB expressed in Escherichia coli C43(DE3) assessed as residual activity at 5 uM using dabcyl-VEVGGTATAGAFSRPGLE-(EDANS) as substrate preincubated for 10 mins followed by substrate addition measured for 2 hrs by FRET assay relative to control; in short: as §2

Sequence of Signal peptidase I (Escherichia coli K-12) (P00803 whole entry): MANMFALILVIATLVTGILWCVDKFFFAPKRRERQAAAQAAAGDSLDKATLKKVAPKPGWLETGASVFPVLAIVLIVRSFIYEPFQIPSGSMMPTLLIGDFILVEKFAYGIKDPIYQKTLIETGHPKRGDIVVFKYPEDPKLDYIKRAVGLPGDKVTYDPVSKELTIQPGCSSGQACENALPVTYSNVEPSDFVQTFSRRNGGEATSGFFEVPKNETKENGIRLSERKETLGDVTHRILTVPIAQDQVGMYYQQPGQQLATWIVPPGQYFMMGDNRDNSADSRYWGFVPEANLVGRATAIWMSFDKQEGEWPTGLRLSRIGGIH
Sequence of Signal peptidase I (P00803 whole entry): as above

## CCCCCCc1ccc(-c2ccc(C(=O)N3CC(CN)C[C@H]3C(=O)N[C@H](C(=O)N[C@@H](C)C(=O)N[C@@H](CC(N)=O)C(=O)N[C@@H](C)B(O)O)[C@H](C)O)cc2)cc1 (some centres not stated)
[1]
  Activity: 60.1%
[2]
  Activity: 36.2%
[3]
  hemolysis at 0.75 h, 100 µM: 2.5%
Pseudomonas aeruginosa [4]
  MIC: 4 mg/L (≈ 5.22 µM)
[5]
  Activity: 88.8%
Escherichia coli [6]
  MIC: 0.5 mg/L (≈ 0.653 µM)
Staphylococcus aureus
  MIC: 0.25 mg/L (≈ 0.326 µM)
Escherichia coli [7]
  MIC: 16 mg/L (≈ 20.9 µM)
[8]
  Activity: 27.7%
[9]
  Activity: 25.7%
Acinetobacter baumannii
  MIC: 8 mg/L (≈ 10.4 µM)
[10]
  inhibition: > 50%
[11]
  Activity: 25.1%
Pseudomonas aeruginosa [12]
  MIC: 64 mg/L (≈ 83.6 µM)
Signal peptidase I
  IC50: 0.006 µM
[13]
  Activity: 28.4%
Escherichia coli [14]
  MIC: 2 mg/L (≈ 2.61 µM)
[15]
  IC50 at 72 h: 15.6 µM
[16]
  Activity: 85.8%
[17]
  Activity: 24.8%
[18]
  Activity: 86.8%
[19]
  Activity: 27.4%
Klebsiella pneumoniae
  MIC: 8 mg/L (≈ 10.4 µM)
[20]
  Activity: 25.3%
[21]
  Activity: 24.6%
[22]
  Activity: 51.8%
[23]
  Activity: 28.2%
